Source: ChEMBL document CHEMBL1649314, “Experimental murine scedosporiosis: histopathology and azole treatment” (2010)
Converted amounts (≈) assume the structure as drawn. The source made the active and inactive calls. The rule behind the calls is not given here.

Assays:
[1] = tested on: Scedosporium aurantiacum; assay: Antifungal activity against Scedosporium aurantiacum IHEM 15458 infected in immunosuppressed OF1 mouse assessed as reduction in brain fungal burden at 20 mg/kg, po BID administered 24 hrs postinfection for 10 days measured after 20 days; type: functional, organism-based; set-up: dose 20 mg/kg
[2] = tested on: Scedosporium apiospermum; assay: Antifungal activity against Scedosporium apiospermum CBS 117407 infected in immunosuppressed OF1 mouse assessed as reduction in kidney fungal burden at 10 mg/kg, po BID administered 24 hrs postinfection for 10 days measured after 20 days; type: functional, organism-based; set-up: dose 10 mg/kg
[3] = Antifungal activity against Scedosporium aurantiacum CBS 116910 infected in immunosuppressed OF1 mouse assessed as prolonged survival of mouse at 20 mg/kg, po BID administered 24 hrs postinfection for 10 days measured after 20 days; type: functional, organism-based; set-up: dose 20 mg/kg
Procedure, shortened: (§1)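 Male OF1 mice, groups of 10, immunosuppressed 1 day before infection with cyclophosphamide 200 mg/kg i.p. plus 5-fluorouracil 150 mg/kg i.v. Infected i.v. via tail vein with 1 × 10^4 CFU in 0.2 ml saline. Oral treatment began 24 h post-challenge for 10 days. Mice checked daily for 20 days. Survival by Kaplan-Meier, compared by log rank test.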

[4] = tested on: Scedosporium boydii; assay: Antifungal activity against Scedosporium boydii FMR 8627 infected in immunosuppressed OF1 mouse assessed as reduction in brain fungal burden at 20 mg/kg, po BID administered 24 hrs postinfection for 10 days measured after 20 days; type: functional, organism-based; set-up: dose 20 mg/kg
[5] = tested on: Scedosporium aurantiacum; assay: Antifungal activity against Scedosporium aurantiacum IHEM 15458 infected in immunosuppressed OF1 mouse assessed as reduction in kidney fungal burden at 20 mg/kg, po BID administered 24 hrs postinfection for 10 days measured after 20 days; type: functional, organism-based; set-up: dose 20 mg/kg
[6] = tested on: Scedosporium apiospermum; assay: Antifungal activity against Scedosporium apiospermum CBS 117407 infected in immunosuppressed OF1 mouse assessed as reduction in brain fungal burden at 20 mg/kg, po BID administered 24 hrs postinfection for 10 days measured after 20 days; type: functional, organism-based; set-up: dose 20 mg/kg
[7] = tested on: Scedosporium aurantiacum; assay: Antifungal activity against Scedosporium aurantiacum CBS 116910 infected in immunosuppressed OF1 mouse assessed as reduction in brain fungal burden at 40 mg/kg, po BID administered 24 hrs postinfection for 10 days measured after 20 days; type: functional, organism-based; set-up: dose 40 mg/kg
[8] = tested on: Scedosporium apiospermum; assay: Antifungal activity against Scedosporium apiospermum IHEM 14464 infected in immunosuppressed OF1 mouse assessed as prolonged survival of mouse at 10 mg/kg, po BID administered 24 hrs postinfection for 10 days measured after 20 days; type: functional, organism-based; set-up: dose 10 mg/kg; procedure, shortened: as §1
[9] = tested on: Scedosporium boydii; assay: Antifungal activity against Scedosporium boydii FMR 6694 infected in immunosuppressed OF1 mouse assessed as reduction in kidney fungal burden at 20 mg/kg, po BID administered 24 hrs postinfection for 10 days measured after 20 days; type: functional, organism-based; set-up: dose 20 mg/kg
[10] = Antifungal activity against Scedosporium aurantiacum IHEM 15458 infected in immunosuppressed OF1 mouse assessed as prolonged survival of mouse at 20 mg/kg, po BID administered 24 hrs postinfection for 10 days measured after 20 days; type: functional, organism-based; set-up: dose 20 mg/kg; procedure, shortened: as §1
[11] = tested on: Scedosporium boydii; assay: Antifungal activity against Scedosporium boydii FMR 8627 infected in immunosuppressed OF1 mouse assessed as prolonged survival of mouse at 10 mg/kg, po BID administered 24 hrs postinfection for 10 days measured after 20 days; type: functional, organism-based; set-up: dose 10 mg/kg
Procedure, shortened: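 Male OF1 mice were immunosuppressed 1 day before infection with cyclophosphamide 200 mg/kg i.p. plus 5-fluorouracil 150 mg/kg i.v. They were infected i.v. via a lateral tail vein with 1 × 10^4 CFU/mouse in 0.2 ml saline. Oral dosing was 10 or 20 mg/kg twice daily, or 20 or 40 mg/kg once daily (those mice and controls drank grapefruit juice from day −3). Dosing ran 24 h post-challenge for 10 days; 10 mice/group; observed daily to day 20; Kaplan-Meier with log rank test.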

[12] = tested on: Scedosporium boydii; assay: Antifungal activity against Scedosporium boydii FMR 8627 infected in immunosuppressed OF1 mouse assessed as reduction in brain fungal burden at 40 mg/kg, po BID administered 24 hrs postinfection for 10 days measured after 20 days; type: functional, organism-based; set-up: dose 40 mg/kg
[13] = Antifungal activity against Scedosporium aurantiacum IHEM 15458 by broth dilution method; type: functional
[14] = Antifungal activity against Scedosporium aurantiacum CBS 116910 by broth dilution method; type: functional

## CC[C@@H]([C@H](C)O)n1ncn(-c2ccc(N3CCN(c4ccc(OC[C@@H]5CO[C@@](Cn6cncn6)(c6ccc(F)cc6F)C5)cc4)CC3)cc2)c1=O [POSACONAZOLE]
[1]
  Activity: Active
[2]
  Activity: Active
[3]
  Activity: Active
[4]
  Activity: Active
[5]
  Activity: Active
[6]
  Activity: Active
[7]
  Activity: Active
[8]
  Activity: Active
[9]
  Activity: inactive
[10]
  Activity: Active
[11]
  Activity: Active
[12]
  Activity: Active
[13]
  MIC: 2 µg/mL (≈ 2.85 µM)
[14]
  MIC: 32 µg/mL (≈ 45.7 µM)
